# From the RNAGym collection of RNA variant scans (doi:10.1126/science.aae0568)
# This sample holds only a part of the variants without activity.
# B1: tRNA (parent)
# chain: GUUCCGUUGGCGUAAUGGUAACGCGUCUCCCUCCUAAGGAGAAGACUGCGGGUUCGAGUCCCGUACGGAACG
# Variants of: B1
# Experiment: yeast fitness relative to wild type (ratio to wild type); higher = fitter; tRNA-Arg(CCU), competitive growth, 37 C, YPD
# How it was run: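 Gene amplicons from the start population and from each of six end populations were read by 100-nucleotide paired-end sequencing. Those end populations came from pooled Saccharomyces cerevisiae strains carrying tRNA-Arg(CCU) gene variants at the native locus, competed in YPD at 37°C for 24 hours. Fitness relative to wild type was worked out from changes in genotype frequencies. Genotypes needed ≥ 100 starting reads, and estimates < 0.5 were set to 0.5.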
row,Variant,yeast fitness
1,GUUCCGUUGGCGUAAUGGUAACGCGUCUCCCUCCUGAGGAGAAGACUGCGGGUUCGAGUCCCGUUCAGAACG,0.502
2,GUUCCGUUGGCGUAAUGGUAACGCGUCUCCCUCCUGAGGAGAAGACUGCGGGUUCGAGUCCCGUACGGCACG,1.05
3,GUUCCGUUGGCGUAAUGGUAACGCGUCUCCCUCCUGAGGAGAAGACUGCGGGUUCGAGUCCCGUACGGUACG,1.02
4,GUUCCGUUGGCGUAAUGGUAACGCGUCUCCCUCCUGAGGAGAAGAGUGUGGGUUCGAGUCCCGUACGGAACG,0.763
5,GUUCCGUUGGCGUAAUGGUAACGCGUCUCCCUCCUGAGGAGAAGAGUGCGGGUUCGAGUCCCAUACGGAACG,0.652
6,GUUCCGUUGGCGUAAUGGUAACGCGUCUCCCUCCUGAGGAGAAGAUUGCGGGUUCGAGUCCCGUACGGAACG,0.952
7,GUUCCGUUGGCGUAAUGGUAACGCGUCUCCCUCCUGAGGAGAAGAUUGCGGGUUCGCGUCCCGUACGGAACG,≤ 0.5
8,GUUCCGUUGGCGUAAUGGUAACGCGUCUCCCUCCUGAGGAGAAGAUUGCGGGUUCGAGUCCCGUACGGUACG,0.841
9,GUUCCGUUGGCGUAAUGGUAACGCGUCUCCCUCCUGAGGAGAAGACUGAGGGUUCGAGUCCCGUACGGAACG,0.799
10,GUUCCGUUGGCGUAAUGGUAACGCGUCUCCCUCCUGAGGAGAAGACUGGGGGUUCGAGUCCCGUACGGAACG,0.776
11,GUUCCGUUGGCGUAAUGGUAACGCGUCUCCCUCCUGAGGAGAAGACUGGGGGUUCGAGUCCCAUACGGCCCG,≤ 0.5
12,GUUCCGUUGGCGUAAUGGUAACGCGUCUCCCUCCUGAGGAGAAGACUGUGGGUUCGAGUCCCGUACGGACCG,0.663
13,GUUCCGUUGGCGUAAUGGUAACGCGUCUCCCUCCUGAGGAGAAGACUGUGGGUUCGAGUCUCGUACGGAACG,0.654
14,GUUCCGUUGGCGUAAUGGUAACGCGUCUCCCUCCUGAGGAGAAGACUGUGGGUUCGAGUCCCGUAGGGAACG,≤ 0.5
15,GUUCCGUUGGCGUAAUGGUAACGCGUCUCCCUCCUGAGGAGAAGACUGUGGGUUCGACUCCCGUACGGAACG,0.655
16,GUUCCGUUGGCGUAAUGGUAACGCGUCUCCCUCCUGAGGAGAAGACUGCGGGUUAGAGUCCCGUACGGUACG,0.635
17,GUUCCGUUGGCGUAAUGGUAACGCGUCUCCCUCCUGAGGAGAAGACUGCGGGUUAGAGUUCCGUACGGAACG,≤ 0.5
18,GUUCCGUUGGCGUAAUGGUAACGCGUCUCCCUCCUGAGGAGAAGACUGCGGGUUAGAGUCCCGUAAGGAACG,≤ 0.5
19,GUUCCGUUGGCGUAAUGGUAACGCGUCUCCCUCCUGAGGAGAAGACUGCGGGUUAGAGUCCCGUACCGAACG,≤ 0.5

row,Variant,yeast fitness
1,GUUCCGUUGGCGUAAUGGUAACGCGUCUCCCUCCUGAGGAGAAGACUGCGGGUUGGAGUCCCGUGCGGAACG,≤ 0.5
2,GUUCCGUUGGCGUAAUGGUAACGCGUCUCCCUCCUGAGGAGAAGACUGCGGGUUUGAGUCCCGUACGGAACG,0.743
3,GUUCCGUUGGCGUAAUGGUAACGCGUCUCCCUCCUGAGGAGAAGACUGCGGGUUCGAGUACCGUACGGAGCG,≤ 0.5
4,GUUCCGUUGGCGUAAUGGUAACGCGUCUCCCUCCUGAGGAGAAGACUGCGGGUUCGAGUAGCGUUCGGAACG,≤ 0.5
5,GUUCCGUUGGCGUAAUGGUAACGCGUCUCCCUCCUGAGGAGAAGACUGCGGGUUCGAGUGCCGUACGGAACG,0.629
6,GUUCCGUUGGCGUAAUGGUAACGCGUCUCCCUCCUGAGGAGAAGACUGCGGGUUCGAGUUCCGUACGGAACG,0.793
7,GUUCCGUUGGCGUAAUGGUAACGCGUCUCCCUCCUGAGGAGAAGACUGCGGGUUCGAGUUCCGUACGGAUCG,≤ 0.5
8,GUUCCGUUGGCGUAAUGGUAACGCGUCUCCCUCCUGAGGAGAAGACUGCGGGUUCGAGUUUCGUACGGAACG,0.625
9,GUUCCGUUGGCGUAAUGGUAACGCGUCUCCCUCCUGAGGAGAAGACUGCGGGUUCGAGUCACGUACGGAACG,0.766
10,GUUCCGUUGGCGUAAUGGUAACGCGUCUCCCUCCUGAGGAGAAGACUGCGGGUUCGAGUCGCGUACGGACCG,0.661
11,GUUCCGUUGGCGUAAUGGUAACGCGUCUCCCUCCUGAGGAGAAGACUGCGGGUUCGAGUCUCGUACGGAACG,0.891
12,GUUCCGUUGGCGUAAUGGUAACGCGUCUCCCUCCUGAGGAGAAGACUGCGGGUUCGAGUCUCGUACGGAUCG,0.755
13,GUUCCGUUGGCGUAAUGGUAACGCGUCUCCCUCCUGAGGAGAAGACUGCGGGUUCGAGUCUCGUAUGGAACG,0.543
14,GUUCCGUUGGCGUAAUGGUAACGCGUCUCCCUCCUGAGGAGAAGACUGCGGGUUCGAGUCCACUACGGAACG,≤ 0.5
15,GUUCCGUUGGCGUAAUGGUAACGCGUCUCCCUCCUGAGGAGAAGACUGCGGGUUCGAGUCCCGUAAGGAACG,0.683
16,GUUCCGUUGGCGUAAUGGUAACGCGUCUCCCUCCUGAGGAGAAGACUGCGGGUUCGAGUCCCGUAUGGAACG,0.949
17,GUUCCGUUGGCGUAAUGGUAACGCGUCUCCCUCCUGACGAGAAGACUGCGGGUUCGAGUCCCGUACGGAACG,0.719
18,GUUCCGUUGGCGUAAUGGUAACGCGUCUCCCUCCUGACGAGAAGACUGCGGCUUCGUGUCCCGUACGGAACG,≤ 0.5
19,GUUCCGUUGGCGUAAUGGUAACGCGUCUCCCUCCUGACGAGAAGACUGCGGCUUCGUGUCCCGUACGGUGCG,≤ 0.5
